From ChEMBL document CHEMBL4350969, “Falcipain Inhibitors Based on the Natural Product Gallinamide A Are Potent in Vitro and in Vivo Antimalarials” (J Med Chem, 2019)
The source made the active and inactive calls. The rule behind the calls is not given here.

Tests used:
[1] = biological target: T1, Falcipain 2 (Plasmodium falciparum, UniProt Q9N6S8); experiment: Inhibition of Plasmodium falciparum N-terminal His6-tagged falcipain-2 (35 residues) expressed in Escherichia coli M15 pREP4 using Z-Lue-Arg-AMC as substrate measured after 30 mins by spectrofluorometric method
T1 sequence (Q9N6S8 whole entry): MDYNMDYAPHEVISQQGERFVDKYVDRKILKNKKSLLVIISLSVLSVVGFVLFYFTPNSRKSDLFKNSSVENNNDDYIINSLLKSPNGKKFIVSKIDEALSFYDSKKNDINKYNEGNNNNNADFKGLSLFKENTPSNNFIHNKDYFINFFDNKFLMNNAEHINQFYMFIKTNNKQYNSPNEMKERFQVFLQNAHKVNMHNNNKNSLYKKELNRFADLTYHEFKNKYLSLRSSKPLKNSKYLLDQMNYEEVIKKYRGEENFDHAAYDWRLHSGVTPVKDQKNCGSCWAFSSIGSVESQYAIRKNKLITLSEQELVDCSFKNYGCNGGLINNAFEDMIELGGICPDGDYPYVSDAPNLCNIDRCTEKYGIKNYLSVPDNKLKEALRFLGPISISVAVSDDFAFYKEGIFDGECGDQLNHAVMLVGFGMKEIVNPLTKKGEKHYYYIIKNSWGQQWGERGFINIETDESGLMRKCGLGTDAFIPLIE
In short: (§1)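 Recombinant heterologously expressed FP2 or FP3; inhibition measured by continuous kinetic cleavage of fluorogenic substrate Z-Leu-Arg-AMC.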

[2] = biological target: T2, Cysteine protease falcipain-3 (Plasmodium falciparum, UniProt Q9NAW4); experiment: Inhibition of Plasmodium falciparum N-terminal His-tagged falcipain-3 (33 residues) expressed in Escherichia coli M15 pREP4 using Z-Leu-Arg-AMC as substrate measured after 30 mins by spectrofluorometric method; in short: as §1
T2 sequence (Q9NAW4 whole entry): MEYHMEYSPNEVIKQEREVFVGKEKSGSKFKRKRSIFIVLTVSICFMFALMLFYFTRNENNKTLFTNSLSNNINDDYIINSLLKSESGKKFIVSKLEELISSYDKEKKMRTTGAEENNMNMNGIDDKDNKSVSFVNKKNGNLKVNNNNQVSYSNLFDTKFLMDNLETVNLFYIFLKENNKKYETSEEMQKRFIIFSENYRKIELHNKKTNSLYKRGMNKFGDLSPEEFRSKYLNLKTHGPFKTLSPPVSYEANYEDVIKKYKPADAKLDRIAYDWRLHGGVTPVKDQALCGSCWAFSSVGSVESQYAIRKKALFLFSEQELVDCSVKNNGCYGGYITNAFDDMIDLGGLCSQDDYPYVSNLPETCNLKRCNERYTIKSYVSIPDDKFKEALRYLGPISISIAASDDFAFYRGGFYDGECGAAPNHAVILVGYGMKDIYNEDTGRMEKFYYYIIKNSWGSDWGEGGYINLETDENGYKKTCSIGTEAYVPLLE

[3] = system: Plasmodium falciparum; experiment: Antimalarial activity against synchronized ring stage CQ-sensitive Plasmodium falciparum 3D7 infected in human erythrocytes incubated for 24 hrs followed by compound washout and subsequent compound addition and measured after 48 hrs by YOYO-1 probe-based flow cytometry; format: functional, organism-based
[4] = system: Plasmodium falciparum; experiment: Antimalarial activity against synchronized ring stage CQ-resistant Plasmodium falciparum W2 infected in human erythrocytes incubated for 24 hrs followed by compound washout and subsequent compound addition and measured after 48 hrs by YOYO-1 probe-based flow cytometry; format: functional, organism-based
[5] = Half life in Swiss mouse plasma at 1 ug/ml by UPLC-MS analysis; format: ADME, cell-free
In short: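 Fresh whole blood from non-fasted male Swiss outbred mice; plasma separated by centrifugation. Compound spiked to 1 μg/mL final (0.2% DMSO, 0.4% acetonitrile), kept at 37 °C; aliquots taken over 4 h (n=3 per time point), snap-frozen, protein precipitated with acetonitrile, UPLC-MS (ESI+) against matrix calibration standards. Exponential decay fit gives k; half-life = ln(2)/k.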

[6] = Half life in Swiss mouse blood at 1 ug/ml by UPLC-MS analysis; format: ADME, tissue-based; conditions: whole blood
[7] = system: Plasmodium falciparum; experiment: Induction of morphological changes in synchronized ring stage Plasmodium falciparum W2 infected in human erythrocytes assessed as swollen food vacuoles with accumulated hemoglobin at 300 nM measured after 36 hrs by Giemsa staining-based photomicrographic method; format: functional, organism-based
In short: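 Synchronized W2 P. falciparum cultures exposed from ring stage for 36 h to compound (4.5–10,000 nM range), with E-64 and 0.1% DMSO controls; thin smears methanol-fixed, Giemsa-stained and photographed.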

[8] = system: HEK293; experiment: Cytotoxicity against HEK293 cells assessed as reduction in cell viability at 25 uM measured after 18 hrs by alamar blue assay; format: cell-based; conditions: human, hek293, 18 h
[9] = Drug metabolism in human liver microsomes assessed as N-demethylation at 10 uM measured after 60 mins in presence of NADPH-generating system by UPLC-MS analysis; format: ADME, Microsome; conditions: 1 h
[10] = Drug metabolism in mouse liver microsomes assessed as N-demethylation at 10 uM measured after 60 mins in presence of NADPH-generating system by UPLC-MS analysis; format: ADME, Microsome; conditions: 1 h
[11] = system: Plasmodium berghei; experiment: Antimalarial activity against Plasmodium berghei ANKA infected in specific pathogen-free C57BL/6 mouse assessed as reduction in parasitemia at 12.5 to 50 mg/kg, ip administered at 72 hrs post-infection and measured daily up to 35 days post-infection by rapid staining-based microscopic analysis; format: functional, organism-based
In short: (§2)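 Peters 4-day suppressive test: female C57BL/6 mice, 8–9 weeks old, inoculated i.p. with 10^6 PbA-parasitized red cells in 200 µL Alsever's medium. Compound in DMSO diluted in saline (50, 25, 12.5, 6.25 mg/kg) or vehicle, 200 µL i.p. at 4, 24, 48 and 72 h. Daily tail-vein smears, Rapid Stain, % parasitemia by microscopy; cure = healthy, no parasitemia at day 35; 5 mice/group, mean ± SEM.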

[12] = system: Plasmodium berghei; experiment: Antimalarial activity against Plasmodium berghei ANKA infected in specific pathogen-free C57BL/6 mouse assessed as reduction in parasitemia at 25 to 50 mg/kg, ip administered at 72 hrs post-infection and measured daily up to 35 days post-infection by rapid staining-based microscopic analysis; format: functional, organism-based; in short: as §2
[13] = Drug metabolism in human liver microsomes assessed as N,N-bis-demethylation at 10 uM measured after 60 mins in presence of NADPH-generating system by UPLC-MS analysis; format: ADME, Microsome; conditions: 1 h
[14] = Drug metabolism in mouse liver microsomes assessed as N,N-bis-demethylation at 10 uM measured after 60 mins in presence of NADPH-generating system by UPLC-MS analysis; format: ADME, Microsome; conditions: 1 h
[15] = Intrinsic clearance in mouse liver microsomes assessed per mg protein at 1 uM measured after 60 mins in presence of NADPH-generating system by UPLC-MS analysis; format: ADME, Microsome; conditions: read-out: CLH
[16] = system: Plasmodium berghei; experiment: Antimalarial activity against Plasmodium berghei ANKA infected in specific pathogen-free C57BL/6 mouse assessed as reduction in parasitemia at […] to 12.5 mg/kg, ip administered at 72 hrs post-infection and measured daily up to 35 days post-infection by rapid staining-based microscopic analysis; format: functional, organism-based; in short: as §2
[17] = system: Plasmodium berghei; experiment: Antimalarial activity against Plasmodium berghei ANKA infected in specific pathogen-free C57BL/6 mouse assessed as reduction in parasitemia at 50 mg/kg, ip administered once daily for 4 days measured up to 35 days post-infection by rapid staining-based microscopic analysis; format: functional, organism-based
In short: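 Established-infection model: female C57BL/6 mice inoculated i.p. with 10^6 PbA-parasitized red cells; compound in DMSO diluted in saline given i.p. at 50 mg/kg on days 4, 5, 6 and 7 post-infection, chloroquine 50 mg/kg as comparator, vehicle controls; 7 mice per group. Tail-vein smears, % parasitemia by microscopy, mean ± SEM; survival recorded.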

[18] = system: Plasmodium berghei; experiment: Antimalarial activity against Plasmodium berghei ANKA infected in specific pathogen-free C57BL/6 mouse assessed as reduction in parasitemia at 100 mg/kg, po administered once daily for 4 days measured up to 35 days post-infection by rapid staining-based microscopic analysis; format: functional, organism-based
In short: (§3)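 Female C57BL/6 mice, 8–9 weeks old, inoculated i.p. with 10^6 P. berghei ANKA-parasitized red cells. Compound dissolved in DMSO, diluted in 154 mM NaCl, given by oral gavage at 100 mg/kg on days 4, 5, 6 and 7 post-infection. Tail-vein thin smears stained with Rapid Stain, % parasitemia by microscopy; mice euthanized at signs of severe disease.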

[19] = system: Plasmodium berghei; experiment: Antimalarial activity against Plasmodium berghei ANKA infected in specific pathogen-free C57BL/6 mouse assessed as reduction in disease severity at 100 mg/kg, po administered once daily for 4 days measured up to 35 days post-infection by rapid staining-based microscopic analysis; format: functional, organism-based; in short: as §3
[20] = system: Plasmodium berghei; experiment: Antimalarial activity against Plasmodium berghei ANKA infected in specific pathogen-free C57BL/6 mouse assessed as mouse survival at 25 to 50 mg/kg, ip administered at 72 hrs post-infection by rapid staining-based microscopic analysis

COC1=CC(=O)N(C(=O)/C=C/[C@H](C)NC(=O)[C@H](CC(C)C)NC(=O)[C@H](CC2CCCCC2)NC(=O)C2CCN(C)CC2)[C@H]1Cc1c[nH]c2ccccc12.O=C(O)C(F)(F)F
IC50 [1]: 31 nM
IC50 [2]: 117 nM
IC50 [3]: 26 nM
IC50 [4]: 28 nM
half-life at 1 ug/ml [5]: 2.1 h
half-life at 1 ug/ml [6]: 0.683 h
Activity [7]: Active
Activity [8]: Non-Toxic
Drug metabolism [9]: Metabolite_Detected
Drug metabolism [10]: Metabolite_Detected
Activity [11]: Active

COC1=CC(=O)N(C(=O)/C=C/[C@H](C)NC(=O)[C@H](CC(C)C)NC(=O)[C@H](CC(C)C)NC(=O)C2CCN(C)CC2)[C@H]1Cc1c[nH]c2ccccc12.O=C(O)C(F)(F)F
IC50 [1]: 29 nM
IC50 [2]: 79 nM
IC50 [3]: 42 nM
IC50 [4]: 49 nM
half-life at 1 ug/ml [5]: 1.37 h
half-life at 1 ug/ml [6]: 0.283 h
Activity [7]: Active
Activity [8]: Non-Toxic
Drug metabolism [9]: Metabolite_Detected
Drug metabolism [10]: Metabolite_Detected
Activity [12]: Active

COC1=CC(=O)N(C(=O)/C=C/[C@H](CCc2ccccc2)NC(=O)[C@H](CC(C)C)NC(=O)[C@H](CC(C)C)NC(=O)[C@H](C(C)C)N(C)C)[C@H]1Cc1c[nH]c2ccccc12.O=C(O)C(F)(F)F
IC50 [1]: 33 nM
IC50 [2]: 112 nM
IC50 [3]: 1 nM
IC50 [4]: 4 nM
half-life at 1 ug/ml [5]: 6.22 h
half-life at 1 ug/ml [6]: 4.55 h
Activity [7]: Active
Activity [8]: Non-Toxic
Drug metabolism [13]: Metabolite_Detected
Drug metabolism [14]: Metabolite_Detected
microsomal CLint at 1 µM [15]: 787 µL/min/mg
Activity [16]: Active
Activity [17]: Active
Activity [18]: Active
Activity [19]: Active
Survival [20]: >35 days
